Source: ChEMBL document CHEMBL4376814, “Novel cyclin-dependent kinase 9 (CDK9) inhibitor with suppression of cancer stemness activity against non-small-cell lung cancer” (Eur J Med Chem, 2019)

Key:
NCI-H1299 [1] = test: Antiproliferative activity against human H1299 cells assessed as inhibition of cell viability at 10 uM after 72 hrs by CCK-8 assay relative to control; format: functional; conditions: NCI-H1299, 72 h
Outline: (§1)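 Single-concentration viability screen using CCK-8. Cells were seeded at 3000/well and treated for 72 h. A450 read after 1-4 h with reagent. Percent inhibition calculated against untreated control and blank wells as (Ac−As)/(Ac−Ab)×100%.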

[2] = molecular target: T1, CDK4/Cyclin D3 (Homo sapiens) (UniProt P11802+P30281); test: Inhibition of recombinant full-length human CDK4/cyclinD3 at 1 uM using Rb fragment as substrate measured after 40 mins in presence of [gamma33P]ATP by scintillation counting method relative to control; format: protein-complex assay
Outline: (§2)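 Percent inhibition of kinase activity at a single compound concentration, measured by the outsourced Eurofins KinaseProfiler panel. Values are the mean of two independent experiments.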

[3] = molecular target: T2, CDK6/cyclin D3 (Homo sapiens) (UniProt P30281+Q00534); test: Inhibition of recombinant full-length human CDK6/cyclinD3 at 1 uM using histone H1 as substrate measured after 40 mins in presence of [gamma33P]ATP by scintillation counting method relative to control; format: protein-complex assay; outline: as §2
[4] = molecular target: T3, CDK9/cyclin T1 (Homo sapiens) (UniProt O60563+P50750); test: Inhibition of recombinant full-length human CDK9/cyclinT1 at 1 uM using KTFCGTPEYLAPEVRREPRILSEEEQEMFRDFDYIADWC peptide as substrate measured after 40 mins in presence of [gamma33P]ATP by scintillation counting method relative to control; format: protein-complex assay; outline: as §2
A549 [5] = test: Antiproliferative activity against human A549 cells assessed as inhibition of cell viability at 1 uM after 72 hrs by CCK-8 assay relative to control; format: functional; conditions: A549, 72 h; outline: as §1
[6] = molecular target: T1, CDK4/Cyclin D3 (Homo sapiens); test: Inhibition of recombinant full-length human CDK4/cyclinD3 at 500 nM using Rb fragment as substrate measured after 40 mins in presence of [gamma33P]ATP by scintillation counting method relative to control; format: protein-complex assay; outline: as §2
[7] = molecular target: T2, CDK6/cyclin D3 (Homo sapiens); test: Inhibition of recombinant full-length human CDK6/cyclinD3 at 500 nM using histone H1 as substrate measured after 40 mins in presence of [gamma33P]ATP by scintillation counting method relative to control; format: protein-complex assay; outline: as §2
A549 [8] = test: Antiproliferative activity against human A549 cells assessed as inhibition of cell viability at 10 uM after 72 hrs by CCK-8 assay relative to control; format: functional; conditions: A549, 72 h; outline: as §1
[9] = molecular target: T3, CDK9/cyclin T1 (Homo sapiens); test: Inhibition of recombinant full-length human CDK9/cyclinT1 at 500 nM using KTFCGTPEYLAPEVRREPRILSEEEQEMFRDFDYIADWC peptide as substrate measured after 40 mins in presence of [gamma33P]ATP by scintillation counting method relative to control; format: protein-complex assay; outline: as §2
NCI-H1299 [10] = test: Antiproliferative activity against human H1299 cells assessed as inhibition of cell viability at 1 uM after 72 hrs by CCK-8 assay relative to control; format: functional; conditions: NCI-H1299, 72 h; outline: as §1

| Structure (SMILES) | inhibition at 10 µM (NCI-H1299 [1]) [%] | inhibition [2] [%] | inhibition [3] [%] | inhibition [4] [%] | inhibition at 1 µM (A549 [5]) [%] | inhibition [6] [%] | inhibition [7] [%] | inhibition at 10 µM (A549 [8]) [%] | inhibition [9] [%] | inhibition at 1 µM (NCI-H1299 [10]) [%] |
| --- | --- | --- | --- | --- | --- | --- | --- | --- | --- | --- |
| CN(C)C(=O)c1cc2cnc(Nc3ccc(C(=O)NCCCCCN=C=S)cc3)nc2n1C1CCCC1 | 76.5 | 97 | 94 | 97 | 29.3 | 101 | 79 | 100 | 97 | 50.3 |
| CN(C)C(=O)c1cc2cnc(Nc3ccccc3NC(=O)CCCCCCCN=C=S)nc2n1C1CCCC1 | – | 14 | 1 | 11 | – | – | – | – | – | – |
| CN(C)C(=O)c1cc2cnc(Nc3ccc(C(=O)NCCCCCCN=C=S)cc3O)nc2n1C1CCCC1 | – | 45 | 47 | 81 | – | – | – | – | 5 | – |
| CN(C)C(=O)c1cc2cnc(Nc3ccc(C(=O)NCCCCCCCN=C=S)cc3O)nc2n1C1CCCC1 | – | 37 | 42 | 84 | – | – | – | – | 7 | – |
| CN(C)C(=O)c1cc2cnc(Nc3ccc(NC(=O)CCCCCN=C=S)cc3)nc2n1C1CCCC1 | 85 | 96 | 90 | 97 | 56.1 | 99 | 64 | 100 | 99 | 34.3 |
| CN(C)C(=O)c1cc2cnc(Nc3ccc(N4CCN(C(=O)CCCCCCCN=C=S)CC4)cn3)nc2n1C1CCCC1 | – | 98 | 93 | 58 | – | 91 | 62 | – | 3 | – |
| CN(C)C(=O)c1cc2cnc(Nc3ccc(NC(=O)CCCCCCN=C=S)cc3)nc2n1C1CCCC1 | 80.9 | 97 | 86 | 99 | 43.3 | 99 | 65 | 102 | 98 | 50.9 |
| CN(C)C(=O)c1cc2cnc(Nc3ccc(C(=O)NCCCN=C=S)cc3)nc2n1C1CCCC1 | 91.2 | 99 | 94 | 98 | 32.9 | 98 | 69 | 102 | 100 | 65.1 |
| CN(C)C(=O)c1cc2cnc(Nc3ccc(S(=O)(=O)NCCCN=C=S)cc3)nc2n1C1CCCC1 | 72.8 | 90 | 89 | 97 | 58.9 | 85 | 59 | 102 | 96 | 41.3 |
| CN(C)C(=O)c1cc2cnc(Nc3ccc(C(=O)NCCCCCCN=C=S)cn3)nc2n1C1CCCC1 | – | 95 | 82 | 73 | – | 93 | 52 | – | 27 | – |
| O=C(CCCCCCCN=C=S)Nc1ccc(Nc2ncc3nnn(C4CCCC4)c3n2)cc1 | – | 19 | 42 | 78 | – | – | – | – | 34 | – |
| CN(C)C(=O)c1cc2cnc(Nc3ccc(NC(=O)CCCN=C=S)cc3)nc2n1C1CCCC1 | 78.8 | 98 | 93 | 98 | 56.1 | 99 | 70 | 102 | 99 | 39.7 |
